What all share (assay type): functional
Assay [1] has as its system Escherichia coli. Description: Antibacterial activity against Escherichia coli ATCC 35150 after 24 hrs by two fold serial dilution method. The conditions noted are these: ATCC 35150, 24 h. In short, it runs like this: (§1)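 Broth two-fold serial dilution per CLSI, in nutrient broth. Inoculum from 24 h cultures at 28 ± 1 °C, adjusted in saline to 1×10^7-2×10^7 cfu/mL, then diluted to 1×10^5-2×10^5 cfu/mL. Test range 256 down to 0.50 µM and lower. Tubes held 24 h at 28 ± 1 °C. MIC read visually. Enrofloxacin and norfloxacin served as standards.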

Assay [2] deals with Flavobacterium columnare. The assay can be described thus: Antibacterial activity against Flavobacterium columnare FC-G1 after 24 hrs by two fold serial dilution method. The conditions noted are these: FC-G1, 24 h. In short, it runs like this:
as §1

The subject of assay [3] is Streptococcus agalactiae. The assay can be described thus: Antibacterial activity against Streptococcus agalactiae WB1445 after 24 hrs by two fold serial dilution method. The conditions noted are these: WB1445, 24 h. In short, it runs like this: as §1
Assay [4] relates to Staphylococcus aureus. Description: Bactericidal activity against Staphylococcus aureus ATCC 29213 incubated for 24 hrs followed by re-plating on nutrient agar and measured after overnight incubation by two fold serial dilution method. The conditions noted are these: ATCC 29213, 24 h. In short, it runs like this: (§2)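 After the MIC read, 100 µl from every tube without visible growth was spread on nutrient agar lacking compound. Plates were incubated overnight at 28 ± 1 °C. MBC was taken as the lowest concentration killing >99.9% of the initial population, seen as no growth on agar.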

Assay [5] has as its system Escherichia coli. The assay can be described thus: Bactericidal activity against Escherichia coli ATCC 35150 incubated for 24 hrs followed by re-plating on nutrient agar and measured after overnight incubation by two fold serial dilution method. The conditions noted are these: ATCC 35150, 24 h. In short, it runs like this:
as §2

Assay [6] relates to Streptococcus agalactiae. Description: Bactericidal activity against Streptococcus agalactiae WB1445 incubated for 24 hrs followed by re-plating on nutrient agar and measured after overnight incubation by two fold serial dilution method. The conditions noted are these: WB1445, 24 h. In short, it runs like this:
as §2

In assay [7] the test system is Staphylococcus aureus. Description: Antibacterial activity against Staphylococcus aureus ATCC 29213 after 24 hrs by two fold serial dilution method. The conditions noted are these: ATCC 29213, 24 h. In short, it runs like this:
as §1

Assay [8] concerns Flavobacterium columnare. Description: Bactericidal activity against Flavobacterium columnare FC-G1 incubated for 24 hrs followed by re-plating on nutrient agar and measured after overnight incubation by two fold serial dilution method. The conditions noted are these: FC-G1, 24 h. In short, it runs like this:
as §2

This note sets out measurements from ChEMBL document CHEMBL4251599, “Synthesis and biological evaluation of coumarin derivatives containing imidazole skeleton as potential antibacterial agents” (Eur J Med Chem, 2018).

In brackets after ≈: the same amount, converted by molar mass.

One may read the MIC as the lowest concentration that inhibits growth of the organism. In general, MBC refers to the lowest tested concentration that kills the bacteria rather than only halting them.

Consider `O=c1ccc2ccc(OCCn3ccnc3)cc2o1`, for which the MIC against Escherichia coli [1] was 128 µM (≈ 32.8 µg/mL); in the assay with Flavobacterium columnare [2], over 256 µM; in the assay on Streptococcus agalactiae [3], over 256 µM; against Staphylococcus aureus [7], over 256 µM. For the same compound, the MBC against Staphylococcus aureus [4] is over 256 µM; against Escherichia coli [5] it was 256 µM (≈ 65.6 µg/mL); against Streptococcus agalactiae [6] it was over 256 µM; against Flavobacterium columnare [8], over 256 µM.
Turning to `O=c1ccc2ccc(OCCCCCCn3ccnc3-c3ccccc3)cc2o1`, the MIC against Escherichia coli [1], against Flavobacterium columnare [2], against Streptococcus agalactiae [3] and with Staphylococcus aureus [7] was over 256 µM throughout. Besides, the MBC with Staphylococcus aureus [4], with Escherichia coli [5], against Streptococcus agalactiae [6] and with Flavobacterium columnare [8] was over 256 µM throughout.
Turning to `O=c1ccc2ccc(OCCCCCCCCn3cccn3)cc2o1`, the MIC with Flavobacterium columnare [2] and against Streptococcus agalactiae [3] was over 256 µM in each case. The MBC in the assay with Streptococcus agalactiae [6] and against Flavobacterium columnare [8] was over 256 µM in each case.
`Cc1cc(=O)oc2cc(OCCCCCCCCn3ccnc3C)ccc12`: the MIC with Escherichia coli [1] was over 256 µM; in the assay on Flavobacterium columnare [2] it was 4 µM (≈ 1.47 µg/mL); in the assay on Streptococcus agalactiae [3], 16 µM (≈ 5.9 µg/mL); against Staphylococcus aureus [7], 64 µM (≈ 23.6 µg/mL). For the same compound, the MBC against Staphylococcus aureus [4] was 256 µM (≈ 94.3 µg/mL); against Escherichia coli [5] it was over 256 µM; in the assay with Streptococcus agalactiae [6], 16 µM (≈ 5.9 µg/mL); against Flavobacterium columnare [8] it was 8 µM (≈ 2.95 µg/mL).
On to `O=c1ccc2ccc(OCCBr)cc2o1`, for which the MIC against Escherichia coli [1], with Flavobacterium columnare [2], against Streptococcus agalactiae [3] and with Staphylococcus aureus [7] was over 256 µM in each case. For the same compound, the MBC against Staphylococcus aureus [4], against Escherichia coli [5], against Streptococcus agalactiae [6] and against Flavobacterium columnare [8] was over 256 µM in each case.
`Cc1cn(CCOc2ccc3ccc(=O)oc3c2)cn1`: the MIC was 16 µM (≈ 4.32 µg/mL) against Escherichia coli [1], over 256 µM against Flavobacterium columnare [2], over 256 µM in the assay on Streptococcus agalactiae [3] and over 256 µM against Staphylococcus aureus [7]. Moreover, the MBC in the assay on Staphylococcus aureus [4] is over 256 µM; with Escherichia coli [5] it was 64 µM (≈ 17.3 µg/mL); in the assay with Streptococcus agalactiae [6], over 256 µM; in the assay on Flavobacterium columnare [8], over 256 µM.
Consider `O=c1ccc2ccc(OCCn3ccnc3-c3ccccc3)cc2o1`, for which the MIC in the assay on Escherichia coli [1] was 128 µM (≈ 42.5 µg/mL); against Flavobacterium columnare [2], over 256 µM; in the assay on Streptococcus agalactiae [3], over 256 µM; in the assay with Staphylococcus aureus [7], over 256 µM. The MBC was over 256 µM against Staphylococcus aureus [4], 512 µM (≈ 170 µg/mL) in the assay on Escherichia coli [5], over 256 µM with Streptococcus agalactiae [6] and over 256 µM against Flavobacterium columnare [8].
Regarding `O=c1ccc2ccc(OCCCCCCn3ccnc3)cc2o1`, the MIC is 32 µM (≈ 10 µg/mL) in the assay with Escherichia coli [1], 64 µM (≈ 20 µg/mL) in the assay with Flavobacterium columnare [2], over 256 µM against Streptococcus agalactiae [3] and 64 µM (≈ 20 µg/mL) against Staphylococcus aureus [7]. The MBC against Staphylococcus aureus [4] was 64 µM (≈ 20 µg/mL); in the assay on Escherichia coli [5], 64 µM (≈ 20 µg/mL); against Streptococcus agalactiae [6], over 256 µM; in the assay on Flavobacterium columnare [8], 128 µM (≈ 40 µg/mL).
As for `Cc1nccn1CCOc1ccc2ccc(=O)oc2c1`, the MIC against Escherichia coli [1] is 64 µM (≈ 17.3 µg/mL); against Flavobacterium columnare [2], over 256 µM; against Streptococcus agalactiae [3] it was over 256 µM; in the assay with Staphylococcus aureus [7], over 256 µM. The MBC against Staphylococcus aureus [4] is over 256 µM; with Escherichia coli [5], 256 µM (≈ 69.2 µg/mL); against Streptococcus agalactiae [6] it was over 256 µM; with Flavobacterium columnare [8], over 256 µM.
Consider `O=c1ccc2ccc(OCCn3cnc4ccccc43)cc2o1`, for which the MIC in the assay with Escherichia coli [1] is 128 µM (≈ 39.2 µg/mL); with Flavobacterium columnare [2], over 256 µM; against Streptococcus agalactiae [3], over 256 µM; against Staphylococcus aureus [7] it was 64 µM (≈ 19.6 µg/mL). Also, the MBC in the assay on Staphylococcus aureus [4] is 256 µM (≈ 78.4 µg/mL); in the assay on Escherichia coli [5], 256 µM (≈ 78.4 µg/mL); in the assay with Streptococcus agalactiae [6] it was over 256 µM; in the assay with Flavobacterium columnare [8] it was over 256 µM.
For `O=c1ccc2ccc(OCCCCCCn3cnc4ccccc43)cc2o1`, the MIC is over 256 µM in the assay with Escherichia coli [1], 32 µM (≈ 11.6 µg/mL) in the assay on Flavobacterium columnare [2], 32 µM (≈ 11.6 µg/mL) against Streptococcus agalactiae [3] and 32 µM (≈ 11.6 µg/mL) against Staphylococcus aureus [7]. Also, the MBC in the assay with Staphylococcus aureus [4] is 256 µM (≈ 92.8 µg/mL); against Escherichia coli [5], over 256 µM; against Streptococcus agalactiae [6] it was 128 µM (≈ 46.4 µg/mL); against Flavobacterium columnare [8], 128 µM (≈ 46.4 µg/mL).
`Cc1cc(=O)oc2cc(OCCCCCCCCn3ccnc3)ccc12`: the MIC in the assay on Escherichia coli [1] is over 256 µM; against Flavobacterium columnare [2], 4 µM (≈ 1.42 µg/mL); against Streptococcus agalactiae [3], 8 µM (≈ 2.84 µg/mL); with Staphylococcus aureus [7] it was 64 µM (≈ 22.7 µg/mL). The MBC was 256 µM (≈ 90.7 µg/mL) in the assay on Staphylococcus aureus [4], over 256 µM in the assay on Escherichia coli [5], 16 µM (≈ 5.67 µg/mL) against Streptococcus agalactiae [6] and 16 µM (≈ 5.67 µg/mL) in the assay with Flavobacterium columnare [8].
Consider `O=c1ccc2ccc(OCCCCBr)cc2o1`, for which the MIC in the assay with Escherichia coli [1], in the assay with Flavobacterium columnare [2], against Streptococcus agalactiae [3] and against Staphylococcus aureus [7] was over 256 µM throughout. For the same compound, the MBC in the assay on Staphylococcus aureus [4], in the assay on Escherichia coli [5], against Streptococcus agalactiae [6] and against Flavobacterium columnare [8] was over 256 µM in each case.
